# Tn6 DDE FP: inhibitors of Tn6 peptide binding to fibrin DD(E), primary screen, biochemical, fluorescence polarization, human fibrin, Tn6 probe | Fibrin DD(E) TRITC-Tn6 fluorescence polarization displacement | inhibition, % at 8.3 µM | hit rate 0.21% among 370,000 | AID 720509, 2013;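 active = inhibition above a per-campaign cutoff: mean of compounds within control limits plus 3 SD, cut at about 15% in these data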;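 also: 0% = median of all compound wells on the plate and 100% = blocking peptide control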
# Target sequence (P02675 whole entry, looked up): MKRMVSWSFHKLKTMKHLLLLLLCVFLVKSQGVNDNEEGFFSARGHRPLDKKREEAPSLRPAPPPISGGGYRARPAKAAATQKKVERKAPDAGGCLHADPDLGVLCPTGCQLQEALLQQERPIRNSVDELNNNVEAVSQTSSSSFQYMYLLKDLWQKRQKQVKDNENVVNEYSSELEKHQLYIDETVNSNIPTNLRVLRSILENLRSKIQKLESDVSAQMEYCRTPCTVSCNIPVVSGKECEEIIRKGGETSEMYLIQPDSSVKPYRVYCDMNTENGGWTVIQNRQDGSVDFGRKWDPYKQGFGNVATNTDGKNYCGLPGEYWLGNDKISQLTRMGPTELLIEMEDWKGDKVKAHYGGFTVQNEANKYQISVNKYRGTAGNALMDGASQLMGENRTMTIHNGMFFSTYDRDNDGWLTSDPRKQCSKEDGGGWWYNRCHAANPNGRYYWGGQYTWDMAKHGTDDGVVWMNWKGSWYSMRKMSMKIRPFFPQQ
# Tn7 DDE FP: inhibitors of Tn7 peptide binding to fibrin DD(E), primary screen, biochemical, fluorescence polarization, human fibrin, Tn7 probe. hit rate 0.13% among 370,000. FP displacement of FITC-Tn7 peptide from fibrin DD(E); 0% = median of compound wells per plate. inhibition, % at 8.3 µM. Fibrinogen beta chain (Homo sapiens), P02675;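 active = inhibition above the mean of compounds falling within the control limits plus 3 SD of them, cut at about 14% in these data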;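 also: 0% = plate median of compound wells and 100% = 10 µM Aha-Tn7 peptide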
#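 System: human fibrin DD(E); quantity: Fibrin-DD(E) at 2 µM final; also added: fluorescent Tn7 probe at 0.1 µM; compound dosing: single nominal test concentration of 8.3 µM per compound; schedule: 10 min preincubation, 3 h with tracer, room temperature; detection: fluorescence polarization of the labelled Tn7 tracer; repeats: one replicate per compound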
# RTF Ca sens inh: cardiac RTF calcium sensitivity inhibitors, primary screen, biochemical, IANBD-TnC fluorescence, EC70 calcium. Troponin I, cardiac muscle (Homo sapiens) + Troponin T, cardiac muscle (Homo sapiens) + …. hit rate 0.12% among 340,000. AID 493244, 2011. IANBD-labeled cardiac RTF, Ca2+ fluorescence. inhibition, % at 7.15 µM;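 active = inhibition above the mean inhibition of all tested compounds plus 3 SD, cut at about 17% in these data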;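 also: assay run at fixed EC70 calcium of 1.6 mM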
# CRFBP-R2 agonist: agonists of CRF-BP/CRF-R2 complex, primary screen, cell-based, HEK293, calcium dye fluorescence, uHTS. AID 588473, 2011. calcium dye fluorescence (FLIPR); percent of saturating CRF peptide response. activation, % at 13.2 µM. hit rate 0.46% among 350,000. CRF-binding protein / CRF receptor 2 complex (human);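 active = activation of at least 50%, plus an integration ratio under a set limit after plate pattern correction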;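 also: plate controls were neutral control wells without compound for no effect and CRF at EC100 for full effect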
# CRFBP-R2 block: antagonists of CRF-BP/CRF-R2 complex, primary screen, cell-based, HEK293, calcium dye fluorescence, uHTS; AID 588475, 2011; hit rate 0.59% among 350,000; inhibition, % at 11.8 µM; CRF-induced calcium fluorescence;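 active = inhibition of the ligand-induced calcium signal above about 50% at the single tested concentration, limit read from the data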
# RTF Ca sens act: cardiac RTF calcium sensitivity activators, primary screen, biochemical, IANBD-TnC fluorescence, EC20 calcium; IANBD-labeled TnC RTF fluorescence at EC20 calcium; 0% EC20 calcium, 100% full calcium; hit rate 0.24% among 340,000; AID 493008, 2010; activation, % at 7.2 µM;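 active = activation above the mean over all tested compounds plus 3 SD, cut at about 30% in these data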;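 also: rise in fluorescence read as greater calcium sensitivity of cardiac thin filaments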
# * hit, by the source's call; i = inactive; x = no result shown. In the library only some 1.4% were active in any assay of this set; here they are far more common.
SMILES,Tn6 DDE FP,Tn7 DDE FP,RTF Ca sens inh,CRFBP-R2 agonist,CRFBP-R2 block,RTF Ca sens act
O=C(NCCCn1ccnc1)c1[nH]c(C(F)(F)F)nc1-c1ccccc1,6.1,3.6,x,x,x,x
COc1cccc(C(=O)NCCS(=O)(=O)N2CCCC(C)C2)c1 (stereo not given),-0.4,-5.6,x,-0.9,2.8,x
COc1ccccc1NS(=O)(=O)c1cc(C(=O)NCCC(C)C)ccc1F,-1.7,3.3,-2.4,84.6*,-87.3,-0.9
COC(=O)[C@]12C[C@H](CC(=O)NCCc3ccccc3OC)C(=O)N(Cc3ccccc3)C1=C[C@H](COCc1ccccc1)O[C@@H]2C,13.0,3.5,x,x,x,x
CC(C)C(=O)N1CCCC1(C)C(=O)N(C)Cc1cccc2ccccc12 (stereo not given),-9.9,-8.6,x,x,x,x
CSc1ccccc1NC(=O)c1cc(CC(C)C)on1,7.7,0.6,0.3,0.0,62.7*,13.4
COc1ccc2c(n1)Sc1nc3ccccc3nc1N2,-5.5,1.9,-59.3,227.7*,-189.2,30.1*
COc1ccc(CNC(=O)CN2CCN(S(=O)(=O)c3cc(Br)ccc3Br)CC2)cc1OC,2.0,1.7,-7.4,-1.2,59.9*,-0.5
CCOC(=O)/C(=C/C1=CC(=C/N(C)C)/C(=O)O1)C(C)=O,11.9,-11.0,-56.0,28.6,-10.3,52.9*
O=C(Nc1ccccc1C(=O)N1CCOCC1)c1ccncc1,-1.9,3.2,-5.6,-5.5,102.0*,-2.6
Cc1[nH]c(=O)c(C#N)cc1-c1csc(-c2ccccc2)n1,-1.6,1.0,-5.2,-5.6,51.0*,-4.5
Cn1c(=O)cc(OCC(=O)N2CCN(c3ccc(F)cc3)CC2)c2ccccc21,10.1,1.7,x,x,x,x
C=CCN(CC#CC1=CCCCC1)Cc1ccc(OC)cc1OC,8.7,-2.4,x,x,x,x
Cc1cc(=O)[nH]c2c(N=Nc3ccc(O)cc3)c(N)nn12,-7.1,-3.6,1.0,0.4,3.0,-2.4
CCOc1ccc2nc(/N=C/c3nc(-c4ccc(Br)cc4)oc3O)sc2c1,-3.9,5.8,-0.7,146.7*,-116.0,14.7
O=C1CCC[C@H]2C[C@H](NCc3ccc(Cl)c(C(F)(F)F)c3)CC[C@]23CCCN13,-1.2,1.6,x,x,x,x
Cc1ccc(NC(=O)Cn2nnc3ccccc3c2=O)cc1,-0.6,7.4,-11.2,-0.9,-1.8,-1.7
C=CC[n+]1c(/C=C2\C=Cc3cc(C)ccc3N2CC)ccc2ccccc21,-8.3,-12.4,-4.6,0.2,5.6,-5.1
C=CCN1C(C(=O)OC)CN(Cc2cn(Cc3ccc(Cl)cc3)nn2)CCS1(=O)=O (stereo not given),3.1,10.7,x,x,x,x
COc1ccc(C2CCCN2C(=O)Nc2ccc(C)c(C)c2)cc1OC (stereo not given),0.2,-1.8,-12.3,-0.8,80.4*,-0.8
O=C(NCC(c1ccccc1)c1ccccc1)[C@H](Cc1ccccc1)NC1(C(=O)NC2CCCCC2)CCOCC1,-0.2,-0.3,x,x,x,x
Cc1ccc(SCc2ccc(C(=O)Nc3ccccc3C(=O)NC(C)C)cc2)cc1,6.3,-1.6,-20.7,7.9,-24.6,-5.3
CN1[C@@H]2CC[C@H]1CC(OC(=O)C(CO)c1ccccc1)C2 (stereo not given in full),-1.9,7.7,i,-1.6,23.4,i
Cn1c(/C(C#N)=C/c2ccc(-c3ccc(S(N)(=O)=O)cc3)o2)nc2ccccc21,-3.9,-0.1,-17.9,17.9,-31.2,44.8*
CCCc1nc2sc3ccccc3c(=O)c2c(=O)n1Cc1ccco1,-7.3,-2.3,-3.5,54.6*,-142.2,-6.5
SMILES,Tn6 DDE FP,Tn7 DDE FP,RTF Ca sens inh,CRFBP-R2 agonist,CRFBP-R2 block,RTF Ca sens act
CC(=O)Nc1ccc(NC(=O)C(C)OC(=O)/C(C#N)=C/c2ccc(N(C)C)cc2)cc1 (stereo not given),-7.4,2.9,-118.3,39.1,-43.4,79.6*
C=CCC[C@H](Cc1ccc(F)cc1)C(=O)OC[C@H](Cc1c[nH]c2ccccc12)NC(=O)[C@@H](CC=C)CC(=O)NCCO,-12.4,-1.4,9.6,60.0*,-22.3,0.6
CCCC(=O)NC(C)c1nc2ccccc2[nH]1 (stereo not given),3.2,-1.7,-3.8,-2.2,58.1*,0.8
Cc1ccc(OCc2cc(C(=O)N3CCN(CC(=O)NC(C)C)CC3)no2)cn1,3.5,6.7,-2.0,0.0,72.2*,-0.7
CC1=C(C(=O)N(C)C)CC(CC(=O)NCCCCc2ccccc2)C(=O)N1CCCN1CCCC1=O (stereo not given),-0.4,-3.2,x,0.2,1.6,x
CN1CCN(C(=O)c2ccc(CSc3nc4ccncc4n3Cc3ccc(F)cc3)cc2)CC1,0.0,2.0,-2.4,-5.2,-1.9,-0.6
CC(=O)Nc1sc2c(c1-c1nc3ccccc3s1)CCN(C)C2,-1.6,6.7,x,x,x,x
Nc1nc(N)c2ncn(C3C=CC(CO)C3)c2n1 (stereo not given),1.2,-7.0,x,x,x,x
Nc1ccn([C@@H]2O[C@H](C(=O)N3CCN(C(=O)N4CCCCC4)CC3)[C@@H](O)[C@H]2O)c(=O)n1,-3.4,-1.8,x,x,x,x
CCOC(=O)c1ccccc1-n1nnnc1C,-3.3,-6.8,6.8,-1.9,9.1,124.1*
Cc1nn(C)cc1C(C(=O)NC1CCCCC1)N(C(=O)Cc1cccs1)c1ccc(Cl)cc1 (stereo not given),5.2,-5.9,2.1,58.1*,-56.3,0.6
C/[N+]([O-])=C\C1C(=O)CC(C)(C)CC1=O,-2.0,-1.4,6.5,-4.4,53.4*,0.3
Cc1ccc(S(=O)(=O)N(C)c2ccc3c(c2)C(=O)c2ccccc2-3)cc1,0.4,-5.9,x,x,x,x
CC(NC(=O)Cc1ccccc1)c1nc2ccccc2[nH]1 (stereo not given),-3.1,-3.1,3.8,-0.2,6.5,1.3
CC(C)C(NS(=O)(=O)c1ccc2c(c1)oc(=O)n2C)C(=O)N1CCN(C2CCCCC2)CC1 (stereo not given),x,x,-4.0,1.0,57.7*,5.0
Nc1[nH]c2cc(C(F)(F)F)ccc2c1C(=O)NC1CCCCC1,3.7,-3.0,x,x,x,x
CCc1ccc(-c2nc(CN3CCC(C(=O)N4CCN(c5ccccn5)CC4)CC3)c(C)o2)cc1,-7.1,-6.3,-0.1,-1.5,-8.1,-1.5
COc1ccccc1CNC(=O)CCC(=O)N1CCOc2ccc(Cl)cc21,0.0,0.2,-12.2,-6.0,5.2,5.6

# Screening results from PubChem BioAssay.
